The text below walks through data of ChEMBL document CHEMBL1124663, “Design, synthesis, antineoplastic activity, and chemical properties of bis(carbamate) derivatives of 4,5-bis(hydroxymethyl)imidazole” (J Med Chem, 1989).

The nature of data set [1]: Retention time was determined. It counts as ADME.
Data set [2] deals with Mus musculus. Nature of the data set: Body weight difference (BWD) of test animals administered with 50 mg/kg compound is determined on day 5 for L1210 tumor cells. It counts as functional. An outline of the steps:
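L1210 leukaemia: 10^5 cells implanted ip on day 0 in mice. Freshly prepared saline suspension given ip once daily on days 1–5. Body weight difference in g (treated minus control) taken as day 5 minus day 1. Six animals per dose.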

Data set [3] deals with Mus musculus. Nature of the data set: Body weight difference (BWD) of test animals administered with 100 mg/kg compound is determined on […] tumor cells. It counts as functional. An outline of the steps:
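MX-1 human mammary xenograft: solid tumour fragment (1 mm3, 0.5 mg) placed as a subrenal capsule implant on day 0 in NCR-nu mice. Fresh saline suspension dosed ip on days 1, 5 and 9. Body weight difference in g (treated minus control) recorded. Assay evaluated on day 11. Six mice per group.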

Data set [4] relates to Mus musculus. Nature of the data set: The toxicity day was evaluated on day 0 for LOX tumor cells of test animals dosed with 200 mg/kg of compound; 3/6. It counts as functional.
Data set [5] deals with Mus musculus. Nature of the data set: The toxicity day was evaluated on day 0 for LOX tumor cells of test animals dosed with 50 mg/kg of compound; 6/6. It counts as functional.
Data set [6] relates to Mus musculus. Nature of the data set: The toxicity day was […] for M5076 minus 1 tumor cells of test animals dosed with 100 mg/kg of compound; 10/10. It counts as functional. An outline of the steps: (§1)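 M5076 sarcoma, 10^6 cells, inoculated ip into B6C3F1 mice on day 0. Fresh saline suspension given ip every fourth day (days 1, 5, 9, 13). Toxicity survivors were scored on day 5 as survivors over initial group. Body-weight difference was day 14 minus day 1.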

The test system of data set [7] is Mus musculus. Nature of the data set: The toxicity day was evaluated […] for M5076 minus 1 tumor cells of test animals dosed with 25 mg/kg of compound; 10/10. It counts as functional. In short, it runs like this: as §1
Data set [8] relates to Mus musculus. Nature of the data set: The percent of the median survival time of test mice compared to control mice, administered with 25 mg/kg compound on day 5 for L1210 tumor cells. It counts as functional. An outline of the steps: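 L1210 leukemia, 10^5 cells implanted ip on day 0. Drug given ip daily on days 1-5 as a saline suspension freshly prepared before each injection. Read-out is median survival of treated versus control mice (% T/C), and log cell kill is derived from it.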

The subject of data set [9] is Mus musculus. Nature of the data set: Body weight difference (BWD) of test animals administered with 50 mg/kg compound is determined on day 10 for LOX tumor cells.
Data set [10] has as its system Mus musculus. Nature of the data set: Body weight difference (BWD) of test animals administered with 200 mg/kg compound is determined on day 10 for LOX tumor cells.

Each structure is given as a SMILES string.

In data set [1], `CNC(=O)OCc1nc(SC)n(C)c1COC(=O)NC` gave a TR of 39 min. For the same compound, the BWD with Mus musculus [2] is on record as -0.5 g; with Mus musculus [3], -2.7 g; in the data set on Mus musculus [9] it was -3.3 g; with Mus musculus [10] it was -11.5 g. For the same compound, the “Survivors / animals tested” value in the data set with Mus musculus [4] is 3; in the data set with Mus musculus [5] it was 6; with Mus musculus [6], 10; in the data set on Mus musculus [7], 10. This compound also returned a T/C with Mus musculus [8] of 111%.
